# What was measured:
# Influenza A virus [1] = test: Antiviral activity against human influenza virus A/PR/8/38(H1N1) infected in chicken erythrocyte assessed as inhibition of hemagglutination after 1 hr; assay type: functional, organism-based; conditions: A/Puerto Rico/8/1934(H1N1)
# Outline: (§1)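 Twofold serial dilutions of inhibitor in PBS pH 6.5 with 0.01% gelatin, mixed with virus (2^2 HA units) for 1 h at 4 °C. Then 0.5% (v/v) chicken erythrocytes added, 1 h at 4 °C. Titer is the maximum dilution giving complete inhibition of hemagglutination. Concentrations are expressed per sialyl lactose unit. Virus was egg-grown and purified.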
# Influenza A virus [2] = test: Antiviral activity against human influenza virus A/Memphis/1/71(H3N2) infected in chicken erythrocyte assessed as inhibition of hemagglutination after 1 hr; assay type: functional, organism-based, Influenza A virus (A/Memphis/1/1971(H3N2)); outline: as §1
# Influenza A virus [3] = test: Antiviral activity against human influenza virus A/PR/8/38(H1N1) infected in guinea pig erythrocyte assessed as inhibition of hemolysis; assay type: functional, organism-based; conditions: A/Puerto Rico/8/1934(H1N1)
# Outline: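 Virus (2^8 HAU) preincubated 1 h at 4 °C with inhibitor in PBS. Then 2.5% (v/v) guinea pig erythrocytes added, 30 min at 4 °C. Cells pelleted, resuspended in 20 mM acetate-buffered saline pH 5.0, 30 min at 37 °C. Hemoglobin released read at A550 against 0.1% Triton X-100 as 100% hemolysis. IC50 expressed per sialyl lactose unit.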
# H3N2 subtype = test: Antiviral activity against human influenza virus A/Aichi/2/1968(H3N2) infected in chicken erythrocyte assessed as inhibition of hemagglutination after 1 hr; assay type: functional, organism-based; outline: as §1
# Influenza A virus [4] = test: Antiviral activity against human influenza virus A/PR/8/38(H1N1) infected in MDCK cells assessed as neutralization of viral infection after 20 hrs by colorimetric assay; assay type: functional, organism-based; conditions: A/Puerto Rico/8/1934(H1N1)
SMILES,IC50 (Influenza A virus [1]) [µM],IC50 (Influenza A virus [2]) [µM],IC50 (Influenza A virus [3]) [µM],IC50 (H3N2 subtype) [µM],IC50 (Influenza A virus [4]) [µM]
N[C@H]1[C@H]([C@H](O)[C@H](O)CO)O[C@@](O[C@H]2[C@@H](O)[C@@H](CO)O[C@@H](O[C@H]3[C@H](O)[C@@H](O)[C@H](OCCCCCSCCCCCC(=O)NCCC[Si](CCCNC(=O)CCCCCSCCCCCO[C@@H]4O[C@H](CO)[C@@H](O[C@@H]5O[C@H](CO)[C@H](O)[C@H](O[C@]6(C(=O)O)C[C@H](O)[C@@H](N)[C@H]([C@H](O)[C@H](O)CO)O6)[C@H]5O)[C@H](O)[C@H]4O)(CCCNC(=O)CCCCCSCCCCCO[C@@H]4O[C@H](CO)[C@@H](O[C@@H]5O[C@H](CO)[C@H](O)[C@H](O[C@]6(C(=O)O)C[C@H](O)[C@@H](N)[C@H]([C@H](O)[C@H](O)CO)O6)[C@H]5O)[C@H](O)[C@H]4O)CCCNC(=O)CCCCCSCCCCCO[C@@H]4O[C@H](CO)[C@@H](O[C@@H]5O[C@H](CO)[C@H](O)[C@H](O[C@]6(C(=O)O)C[C@H](O)[C@@H](N)[C@H]([C@H](O)[C@H](O)CO)O6)[C@H]5O)[C@H](O)[C@H]4O)O[C@@H]3CO)[C@@H]2O)(C(=O)O)C[C@@H]1O,16,250,62.5,4,16
N[C@H]1[C@H]([C@H](O)[C@H](O)CO)O[C@@](O[C@H]2[C@@H](O)[C@@H](CO)O[C@@H](O[C@H]3[C@H](O)[C@@H](O)[C@H](OCCCCCSCCC[Si](CCCSCCCCCO[C@@H]4O[C@H](CO)[C@@H](O[C@@H]5O[C@H](CO)[C@H](O)[C@H](O[C@]6(C(=O)O)C[C@H](O)[C@@H](N)[C@H]([C@H](O)[C@H](O)CO)O6)[C@H]5O)[C@H](O)[C@H]4O)(CCCSCCCCCO[C@@H]4O[C@H](CO)[C@@H](O[C@@H]5O[C@H](CO)[C@H](O)[C@H](O[C@]6(C(=O)O)C[C@H](O)[C@@H](N)[C@H]([C@H](O)[C@H](O)CO)O6)[C@H]5O)[C@H](O)[C@H]4O)CCCSCCCCCO[C@@H]4O[C@H](CO)[C@@H](O[C@@H]5O[C@H](CO)[C@H](O)[C@H](O[C@]6(C(=O)O)C[C@H](O)[C@@H](N)[C@H]([C@H](O)[C@H](O)CO)O6)[C@H]5O)[C@H](O)[C@H]4O)O[C@@H]3CO)[C@@H]2O)(C(=O)O)C[C@@H]1O,64,250,125,32,32
C[Si](C)(CCC[Si](CCCSCCCCCO[C@@H]1O[C@H](CO)[C@@H](O[C@@H]2O[C@H](CO)[C@H](O)[C@H](O[C@]3(C(=O)O)C[C@H](O)[C@@H](N)[C@H]([C@H](O)[C@H](O)CO)O3)[C@H]2O)[C@H](O)[C@H]1O)(CCCSCCCCCO[C@@H]1O[C@H](CO)[C@@H](O[C@@H]2O[C@H](CO)[C@H](O)[C@H](O[C@]3(C(=O)O)C[C@H](O)[C@@H](N)[C@H]([C@H](O)[C@H](O)CO)O3)[C@H]2O)[C@H](O)[C@H]1O)CCCSCCCCCO[C@@H]1O[C@H](CO)[C@@H](O[C@@H]2O[C@H](CO)[C@H](O)[C@H](O[C@]3(C(=O)O)C[C@H](O)[C@@H](N)[C@H]([C@H](O)[C@H](O)CO)O3)[C@H]2O)[C@H](O)[C@H]1O)CCC[Si](CCCSCCCCCO[C@@H]1O[C@H](CO)[C@@H](O[C@@H]2O[C@H](CO)[C@H](O)[C@H](O[C@]3(C(=O)O)C[C@H](O)[C@@H](N)[C@H]([C@H](O)[C@H](O)CO)O3)[C@H]2O)[C@H](O)[C@H]1O)(CCCSCCCCCO[C@@H]1O[C@H](CO)[C@@H](O[C@@H]2O[C@H](CO)[C@H](O)[C@H](O[C@]3(C(=O)O)C[C@H](O)[C@@H](N)[C@H]([C@H](O)[C@H](O)CO)O3)[C@H]2O)[C@H](O)[C@H]1O)CCCSCCCCCO[C@@H]1O[C@H](CO)[C@@H](O[C@@H]2O[C@H](CO)[C@H](O)[C@H](O[C@]3(C(=O)O)C[C@H](O)[C@@H](N)[C@H]([C@H](O)[C@H](O)CO)O3)[C@H]2O)[C@H](O)[C@H]1O,32,250,32,32,7.8
N[C@H]1[C@H]([C@H](O)[C@H](O)CO)O[C@@](O[C@H]2[C@@H](O)[C@@H](CO)O[C@@H](O[C@H]3[C@H](O)[C@@H](O)[C@H](OCCCCCSCCCCCC(=O)NCCC[Si](CCCNC(=O)CCCCCSCCCCCO[C@@H]4O[C@H](CO)[C@@H](O[C@@H]5O[C@H](CO)[C@H](O)[C@H](O[C@]6(C(=O)O)C[C@H](O)[C@@H](N)[C@H]([C@H](O)[C@H](O)CO)O6)[C@H]5O)[C@H](O)[C@H]4O)(CCCNC(=O)CCCCCSCCCCCO[C@@H]4O[C@H](CO)[C@@H](O[C@@H]5O[C@H](CO)[C@H](O)[C@H](O[C@]6(C(=O)O)C[C@H](O)[C@@H](N)[C@H]([C@H](O)[C@H](O)CO)O6)[C@H]5O)[C@H](O)[C@H]4O)c4ccccc4)O[C@@H]3CO)[C@@H]2O)(C(=O)O)C[C@@H]1O,16,250,62.5,8,25
C[Si](C)(CCC[Si](CCCNC(=O)CCCCCSCCCCCO[C@@H]1O[C@H](CO)[C@@H](O[C@@H]2O[C@H](CO)[C@H](O)[C@H](O[C@]3(C(=O)O)C[C@H](O)[C@@H](N)[C@H]([C@H](O)[C@H](O)CO)O3)[C@H]2O)[C@H](O)[C@H]1O)(CCCNC(=O)CCCCCSCCCCCO[C@@H]1O[C@H](CO)[C@@H](O[C@@H]2O[C@H](CO)[C@H](O)[C@H](O[C@]3(C(=O)O)C[C@H](O)[C@@H](N)[C@H]([C@H](O)[C@H](O)CO)O3)[C@H]2O)[C@H](O)[C@H]1O)CCCNC(=O)CCCCCSCCCCCO[C@@H]1O[C@H](CO)[C@@H](O[C@@H]2O[C@H](CO)[C@H](O)[C@H](O[C@]3(C(=O)O)C[C@H](O)[C@@H](N)[C@H]([C@H](O)[C@H](O)CO)O3)[C@H]2O)[C@H](O)[C@H]1O)CCC[Si](CCCNC(=O)CCCCCSCCCCCO[C@@H]1O[C@H](CO)[C@@H](O[C@@H]2O[C@H](CO)[C@H](O)[C@H](O[C@]3(C(=O)O)C[C@H](O)[C@@H](N)[C@H]([C@H](O)[C@H](O)CO)O3)[C@H]2O)[C@H](O)[C@H]1O)(CCCNC(=O)CCCCCSCCCCCO[C@@H]1O[C@H](CO)[C@@H](O[C@@H]2O[C@H](CO)[C@H](O)[C@H](O[C@]3(C(=O)O)C[C@H](O)[C@@H](N)[C@H]([C@H](O)[C@H](O)CO)O3)[C@H]2O)[C@H](O)[C@H]1O)CCCNC(=O)CCCCCSCCCCCO[C@@H]1O[C@H](CO)[C@@H](O[C@@H]2O[C@H](CO)[C@H](O)[C@H](O[C@]3(C(=O)O)C[C@H](O)[C@@H](N)[C@H]([C@H](O)[C@H](O)CO)O3)[C@H]2O)[C@H](O)[C@H]1O,8,250,32,4,5.6
N[C@H]1[C@H]([C@H](O)[C@H](O)CO)O[C@@](O[C@H]2[C@@H](O)[C@@H](CO)O[C@@H](O[C@H]3[C@H](O)[C@@H](O)[C@H](OCCCCCSCCC[Si](CCCSCCCCCO[C@@H]4O[C@H](CO)[C@@H](O[C@@H]5O[C@H](CO)[C@H](O)[C@H](O[C@]6(C(=O)O)C[C@H](O)[C@@H](N)[C@H]([C@H](O)[C@H](O)CO)O6)[C@H]5O)[C@H](O)[C@H]4O)(CCCSCCCCCO[C@@H]4O[C@H](CO)[C@@H](O[C@@H]5O[C@H](CO)[C@H](O)[C@H](O[C@]6(C(=O)O)C[C@H](O)[C@@H](N)[C@H]([C@H](O)[C@H](O)CO)O6)[C@H]5O)[C@H](O)[C@H]4O)c4ccccc4)O[C@@H]3CO)[C@@H]2O)(C(=O)O)C[C@@H]1O,64,250,250,125,64

# Reference: ChEMBL document CHEMBL1152424, “Syntheses and biological evaluations of carbosilane dendrimers uniformly functionalized with sialyl alpha(2-->3) lactose moieties as inhibitors for human influenza viruses” (Bioorg Med Chem, 2009)
